Assay results from ChEMBL document CHEMBL1126201, “Synthesis, characterization, and biological evaluation of a novel class of N-(arylethyl)-N-alkyl-2-(1-pyrrolidinyl)ethylamines: structural requirements and binding affinity at the sigma receptor” (J Med Chem, 1992).

What was measured:
[1] = target: Kappa-type opioid receptor (Cavia porcellus, UniProt P41144); test: Ability to displace [3H]bremazocine from opioid receptor kappa in guinea pig brain membranes; No inhibition; format: cell membranes
Chain of Kappa-type opioid receptor (P41144 whole entry): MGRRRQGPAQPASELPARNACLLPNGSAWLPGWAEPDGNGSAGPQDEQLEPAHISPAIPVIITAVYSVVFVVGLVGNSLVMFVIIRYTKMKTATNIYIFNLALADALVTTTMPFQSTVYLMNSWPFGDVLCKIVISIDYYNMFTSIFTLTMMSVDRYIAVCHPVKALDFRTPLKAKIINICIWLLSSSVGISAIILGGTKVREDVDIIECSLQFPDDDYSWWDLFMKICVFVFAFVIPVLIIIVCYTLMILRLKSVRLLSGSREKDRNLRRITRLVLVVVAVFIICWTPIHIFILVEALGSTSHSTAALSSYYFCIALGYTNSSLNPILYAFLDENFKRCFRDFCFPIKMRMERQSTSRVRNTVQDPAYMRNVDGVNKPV
How it was run: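 Kappa sites labeled with 2 nM [3H]bremazocine on guinea pig brain P2 membranes (500 µg protein) in 10 mM Tris-HCl pH 7.4, 0.5 mL, with 100 nM DAGO and 100 nM DSTLE to mask mu/delta; 90 min at 25 °C. Terminated by ice-cold buffer and glass-fiber filtration. Screened at 100, 1000 and 10,000 nM; duplicates.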

[2] = target: Glutamate [NMDA] receptor; test: Ability to displace [3H]TCP from PCP receptor in guinea pig membranes; format: cell membranes, Cavia porcellus
How it was run: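 Guinea pig brain (minus cerebella) crude P2 membranes, 500 µg protein, incubated with 5 nM [3H]TCP in 5 mM Tris-HCl pH 7.4 for 60 min at 4 °C. Filtered on polyethylenimine-soaked glass-fiber filters; nonspecific binding defined with 10 µM cyclazocine. […] Duplicates, 2–3 experiments; IC50 converted to Ki by Cheng-Prusoff (Kd 25 nM).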

D(2) dopamine receptor = D(2) dopamine receptor (Rattus norvegicus, UniProt P61169); test: Ability to displace [3H]sulpiride from dopamine receptor D2 in rat brain; format: tissue-based
Chain of D(2) dopamine receptor (P61169 whole entry): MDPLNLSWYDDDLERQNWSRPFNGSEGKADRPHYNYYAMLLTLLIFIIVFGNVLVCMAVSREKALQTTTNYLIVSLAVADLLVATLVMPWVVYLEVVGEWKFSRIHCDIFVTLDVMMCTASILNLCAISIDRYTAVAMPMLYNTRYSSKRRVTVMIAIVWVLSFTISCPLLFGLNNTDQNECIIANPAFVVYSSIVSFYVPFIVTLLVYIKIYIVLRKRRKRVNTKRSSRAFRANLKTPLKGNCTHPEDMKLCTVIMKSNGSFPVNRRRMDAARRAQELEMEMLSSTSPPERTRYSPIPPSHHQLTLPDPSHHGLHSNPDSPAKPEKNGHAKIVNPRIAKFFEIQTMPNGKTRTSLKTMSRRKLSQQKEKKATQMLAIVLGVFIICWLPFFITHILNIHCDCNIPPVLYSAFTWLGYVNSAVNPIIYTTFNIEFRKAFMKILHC
How it was run: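 Rat (male Sprague-Dawley) brain P2 membranes, 500 µg protein, with 5 nM [3H]-(-)-sulpiride in 50 mM Tris-HCl pH 7.7 + 120 mM NaCl, 60 min at 25 °C; haloperidol 1 µM for nonspecific binding; filtration, two washes.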

[3] = test system: Glutamate [NMDA] receptor; test: Ability to displace [3H]TCP from PCP receptor in guinea pig membranes; No inhibition; format: cell membranes, Cavia porcellus
How it was run: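 Guinea pig brain crude P2 membranes (500 µg protein) incubated with 5 nM [3H]TCP in 5 mM Tris-HCl pH 7.4, 0.5 mL, 60 min at 4 °C; stopped by ice-cold buffer and filtration through polyethylenimine-soaked (0.3%) glass-fiber filters, washed twice. Nonspecific binding with 10 µM cyclazocine. Screened at 100, 1000 and 10,000 nM; duplicates.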

Structure (SMILES)	Ki [1]	Ki (D(2) dopamine receptor)	Ki [3]	Ki [2]
CCN(CCc1ccc(Cl)c(Cl)c1)CCN1CCCC1	Not Active	1.66 µM	Not Active	
CCN(CC)CCN(C)CCc1ccc(Cl)c(Cl)c1	Not Active	3.01 µM	Not Active	
CN(CCN1CCCC1)Cc1ccc(Cl)c(Cl)c1	Not Active	1.3 µM	Not Active	
C[C@@H](CN1CCCC1)N(C)CCc1ccc(Cl)c(Cl)c1	Not Active	11.2 µM		3.04 µM

Now from value to compound, other results behind:

Ki [1]	Ki (D(2) dopamine receptor)	Ki [3]	Structure (SMILES)	Ki [2]
Not Active	6.75 µM		CN(CCc1ccc(Cl)c(Cl)c1)CCN1CCCCCC1	6.94 µM
Not Active	1.11 µM	Not Active	CN(CCc1ccc(Cl)c(Cl)c1)CCN1CCCC1	
Not Active	1.21 µM	Not Active	CN(CCc1ccc(Cl)c(Cl)c1)CCN1CCCCC1	
Not Active	6.5 µM	Not Active	CN(CCc1cccc(Cl)c1)CCN1CCCC1	
